Experimental data: PMC6997517 (EBioMedicine, 2020)

Key:
[1] = system: mice with IMQ-induced psoriasis-like disease; experiment: Histology and immunohistochemistry of back skin, psoriasis model; format: in vivo, mouse (C57BL/6); details: immunohistochemistry
Summary of the method: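 Back-skin lesions from imiquimod-treated C57BL/6 mice fixed in 4% paraformaldehyde, paraffin-embedded and sectioned at 7 μm. H&E staining used for epidermal/dermal thickness, measured by microscopy. Immunohistochemistry done with HRP/DAB detection using primary antibodies to CD68, CD4 and IL-17.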

CIA mice = experiment: Collagen-induced arthritis; format: in vivo, mouse (DBA/1 J); details: TIP3 10 nmol/g or MTX 2 mg/kg, i.p. daily from day 22
Summary of the method: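 Male DBA/1J mice (6–7 weeks, 20–23 g) immunised at tail base with 100 μg chicken type II collagen in an equal volume of complete Freund's adjuvant (day 0), boosted day 20. Groups of n = 7. Test compound (2·5 or 10 nmol/g) or methotrexate (2 mg/kg) in saline given i.p. once daily from day 22. Body weight, paw volume and arthritis index tracked. […] (maximum 16), twice weekly.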

TLR4 [2] = experiment: Western blot, LPS-stimulated RAW264.7 cells; format: cell-based, murine; details: for expression of MAPKs: Supp Fig. 1c (p-ERK, p-JNK, p-p38)
Summary of the method: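 Total protein extracted with M-PER reagent and quantified by BCA. Membranes incubated with primary antibodies overnight at 4 °C, washed in PBS/0·1% Tween 20, then HRP-conjugated secondary (1:1000) for 2 h. Bands detected by enhanced chemiluminescence, with β-actin as loading reference.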

RAW264.7 cells = experiment: MTT cell viability, RAW264.7 cells; format: cell-based, murine; details: ≤50 µM
Summary of the method: (§1)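 MTT colourimetric viability assay. HEK-Blue hTLR4 cells (high-glucose DMEM, 10% FBS, normocin) seeded at 5 × 10^4/well. RAW264.7 cells seeded at 2 × 10^5/well. Both grown overnight before exposure to test compound.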

TLR4 [3] = experiment: Cytokine ELISA, LPS-stimulated RAW264.7 cells; format: cell-based, murine; details: n ≥ 3
Summary of the method: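 Murine macrophages seeded at 2 × 10^5/well (96-well) or 5 × 10^5/well (24-well) and grown overnight, then treated with test compound and LPS. After 24 h treatment, secreted IFN-β was measured by pre-coated mouse IFN-β ELISA. Mouse IL-6 and mouse TNF-α were measured by ELISA kits.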

[4] = system: TLR4 (HEK-Blue™ hTLR4 cells); experiment: SEAP activity assay; format: cell-based, human; details: LPS-stimulated; absorbance at 620 nm; n ≥ 3
Summary of the method: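 Seeded at 2 × 10^5/well (24-well) and grown overnight, then treated with a range of test-compound concentrations with or without LPS. Supernatants heat-treated at 65 °C for 10 min. SEAP (NF-κB reporter) detected with HEK-Blue detection medium.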

HEK-Blue™ hTLR4 cells = experiment: MTT cell viability, HEK-Blue hTLR4 cells; format: cell-based, human; details: n ≥ 3
Summary of the method: as §1

[5] = system: multiple TLR signalling pathways; details: ref [44]; cited from earlier work

CN(Cc1cnc2nc(N)nc(N)c2n1)c1ccc(C(=O)N[C@@H](CCC(=O)O)C(=O)O)cc1 [MTX, methotrexate, reference compound]
overexpression of CD4 in skin [1]: just as in the MTX-treated group
overexpression of CD68 in skin [1]: just as in the MTX-treated group
overexpression of IL-17 in skin [1]: just as in the MTX-treated group
loss of body weight (CIA mice): not observed
arthritis index (CIA mice; maximal score 16): significantly decreased
relative paw volume (large paw volume) (CIA mice; plethysmometer): TIP3 (10 nmol/g)- and MTX-injected mice did not

DYDVCVCH [TIP3 w/o CPP]
Iκ-Bα degradation (TLR4 [2]): neither peptide inhibited Iκ-Bα degradation
phosphorylation of p65 subunit of NF-κB (p-p65) (TLR4 [2]): neither peptide inhibited Iκ-Bα degradation, phosphorylation of the p65 subunit of NF-κB (p-p65)
expression of MAPKs (TLR4 [2]): neither peptide inhibited Iκ-Bα degradation, phosphorylation of the p65 subunit of NF-κB (p-p65), or the expression of mitogen-activated protein kinase (MAPKs)
cell viability (RAW264.7 cells): did not affect the cell viability at ≤50 µM
LPS-induced TNF-α secretion (TLR4 [3]): did not have any modulatory effect on TNF-α secretion

KKWKMRRNQFWIKIQR [CPP, reference compound]
Iκ-Bα degradation (TLR4 [2]): neither peptide inhibited Iκ-Bα degradation
phosphorylation of p65 subunit of NF-κB (p-p65) (TLR4 [2]): neither peptide inhibited Iκ-Bα degradation, phosphorylation of the p65 subunit of NF-κB (p-p65)
expression of MAPKs (TLR4 [2]): neither peptide inhibited Iκ-Bα degradation, phosphorylation of the p65 subunit of NF-κB (p-p65), or the expression of mitogen-activated protein kinase (MAPKs)
cell viability (RAW264.7 cells): did not affect the cell viability at ≤50 µM
LPS-induced TNF-α secretion (TLR4 [3]): did not have any modulatory effect on TNF-α secretion

TIPLLS [TIP2]
inhibition of LPS-induced SEAP activity (NF-κB) [4]: TIP3, but not TIP2, hampered the LPS-induced SEAP activity
cell viability / cytotoxicity (HEK-Blue™ hTLR4 cells; 12·5 to 50 μM): did not show any significant cytotoxicity
cell viability / cytotoxicity (HEK-Blue™ hTLR4 cells; high concentration, 100 μM): slight cytotoxicity
TLR signalling inhibition [5]: TIP1, but not TIP2, abrogates multiple TLR signalling pathways
